Assay outcomes as filed in PubChem.
In the library only some 4% were active in any assay of this set; here they are far more common.
MPTP block – permeability transition pore inhibition; isolated mouse mitochondria, Ca2+ swelling absorbance, 30 min; actives 1.4% (n = 360,000); AID 602449; inhibition, % at 10 µM;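 active = inhibition of 50% or more, scaled per plate between neutral and stimulator controls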;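 also: 0% = DMSO wells given calcium and 100% = 1 mM EGTA wells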
TAAR1 antag – antagonists of human TAAR1 | actives 1.5% (n = 360,000) | inhibition, % at 3 µM | CHO RD-HGA16 TAAR1, Fluo-8 calcium fluorescence, antagonist | Q96RJ0;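 active = inhibition above a per-plate cutoff, the mean inhibition of test compounds on that plate plus 3 SD, cut at about 49% in these data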;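 also: 0% = DMSO plus EC80 beta-PEA response and 100% = DMSO alone without agonist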
Target sequence (Q96RJ0 whole entry, looked up): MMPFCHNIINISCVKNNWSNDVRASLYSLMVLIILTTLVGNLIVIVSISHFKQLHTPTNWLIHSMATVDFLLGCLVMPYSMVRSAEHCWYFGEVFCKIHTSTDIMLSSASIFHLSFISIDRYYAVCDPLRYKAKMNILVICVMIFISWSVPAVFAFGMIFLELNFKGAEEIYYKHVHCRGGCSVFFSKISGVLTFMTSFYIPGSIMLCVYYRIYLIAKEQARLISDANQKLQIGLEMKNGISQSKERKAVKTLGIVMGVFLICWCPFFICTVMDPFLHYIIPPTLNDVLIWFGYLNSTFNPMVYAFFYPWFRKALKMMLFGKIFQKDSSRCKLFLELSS
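Material: RD-HGA16 CHO cells with stable hTAAR1 and Gα16; Dosing: single nominal final test compound concentration of 3 µM; Schedule: seeding 17-24 h prior, 75-min 37 °C, 30-min RT dye loading; Detection: kinetic Fluo-8 calcium fluorescence measurement; Measure: % inhibition from peak post-agonist over basal fluorescence ratio; Benchmarks: vehicle and agonist controls.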
GPR7 antagonist – antagonists of human GPR7 (neuropeptides B/W receptor 1) | GPR7-expressing cells, fluorescence antagonist assay | inhibition, % at 4.4 µM | actives 1.1% (n = 290,000) | AID 1861; in the data active = inhibition above about 16%, passing the limit was not always enough;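 also: cells stimulated with the agonist NPW; 0% = agonist with vehicle and 100% = vehicle without agonist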
Target sequence (P48145 whole entry, looked up): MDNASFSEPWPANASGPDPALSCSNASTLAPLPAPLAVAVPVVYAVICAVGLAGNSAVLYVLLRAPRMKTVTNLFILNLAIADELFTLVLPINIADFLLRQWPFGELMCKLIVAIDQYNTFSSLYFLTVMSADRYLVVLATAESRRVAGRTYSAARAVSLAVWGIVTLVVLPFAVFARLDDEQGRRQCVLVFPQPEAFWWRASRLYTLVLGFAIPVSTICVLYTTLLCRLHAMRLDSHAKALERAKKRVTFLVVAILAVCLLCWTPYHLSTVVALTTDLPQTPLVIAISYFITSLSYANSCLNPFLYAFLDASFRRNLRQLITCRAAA
TAAR1 agonist – human TAAR1 agonism. Q96RJ0. CHO RD-HGA16 TAAR1, Fluo-8 calcium fluorescence; vehicle wells 0%, saturating PEA agonist 100%. activation, % at 3 µM. actives 0.99% (n = 360,000);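 active = activation above the mean activation of all test compounds in the run plus 3 SD, cut at about 38% in these data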
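Test system: RD-HGA16 (CHO) cells co-expressing Gα16 and hTAAR1 | Doses: Single dose, 3 µM | Schedule: 17-24 h seeding, 75 min 37 °C dye, 30 min RT | Evaluation: % activation from peak over basal fluorescence ratio, DMSO-to-PEA scaled | Technique: Kinetic Fluo-8 calcium fluorescence | Benchmarks: Low control DMSO, high control PEA (EC100)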
DAGLB inh – blocks human DAGLB lipase activity; inhibition, % at 5.17 µM; Q8NCG7; HEK293T DAGLB membrane lysate, EnzChek fluorogenic substrate; AID 504411; actives 0.059% (n = 340,000); in the data active = inhibition above about 34%;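 also: 0% = enzyme with vehicle and 100% = wells lacking enzyme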
Rh123 counter – membrane potential counter-screen of mitochondrial pore inhibitors; shares compounds with MPTP block; isolated mitochondria, Rhodamine 123 fluorescence; AID 624504; actives 78% (n = 5,000); inhibition, % at 10 µM; in the data active = inhibition above about 22%;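 also: 0% = DMSO vehicle and 100% = positive control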
An asterisk follows results filed as active.

What do the screens show for `COC(=O)c1scc(S(=O)(=O)C(C)C)c1N/N=C(\C#N)C(=O)c1ccc(Cl)cc1`?
MPTP block: 72.6*; TAAR1 antag: 18.7; GPR7 antagonist: -8.3; TAAR1 agonist: 9.8; DAGLB inh: 18.6; Rh123 counter: 77.6*

What do the screens show for `Nc1nonc1C(=O)NCCNCc1cc(Br)ccc1OCc1ccc(F)cc1`?
MPTP block: 64.7*; TAAR1 antag: 28.9; GPR7 antagonist: 15.9; TAAR1 agonist: 13.6; DAGLB inh: -0.4; Rh123 counter: 71.5*

Results for COc1ccc(NS(=O)(=O)c2ccc(N3CCCCC3)c(N)c2)cc1 ?
MPTP block: 90.2*; TAAR1 antag: 15.2; TAAR1 agonist: 20.4; DAGLB inh: -0.6; Rh123 counter: 86.8*

Results for CCCN(CCC)CCNS(=O)(=O)c1ccc2c(c1)CCN2C(=O)C1CCC1 ?
MPTP block: -1.1; TAAR1 antag: 4.0; GPR7 antagonist: -1.1; TAAR1 agonist: 3.1; DAGLB inh: 0.0

How did O=C(Nc1ccc2c(c1)OCO2)NC1(C(F)(F)F)Oc2ccccc2O1 do in these assays?
MPTP block: 55.1*; TAAR1 antag: 7.8; GPR7 antagonist: 7.5; TAAR1 agonist: 8.9; DAGLB inh: 0.1; Rh123 counter: 59.6*

Results for Fc1ccc(CNC(=S)NCc2ccccc2)cc1 ?
MPTP block: 1.7; TAAR1 antag: 12.9; GPR7 antagonist: 4.1; TAAR1 agonist: 1.4; DAGLB inh: 3.2

Results for COC(=O)c1cc2c(c3c4cc(F)ccc4n(S(=O)(=O)c4ccccc4)c13)C(=O)N(Cc1ccc(C(F)(F)F)cc1)C2 ?
TAAR1 antag: -41.5; TAAR1 agonist: -0.7

What do the screens show for `Nc1[nH]c(C(=O)c2ccccc2)c(-c2ccc3ccccc3c2)c1C(=O)NCc1ccc(-c2ccccc2)cc1`?
TAAR1 antag: -40.8; TAAR1 agonist: 2.1

Results for COc1ccccc1-c1csc(Nc2ccc(Oc3ccccc3)cc2)n1 ?
MPTP block: 4.2; TAAR1 antag: 6.2; TAAR1 agonist: -0.7

How did O=C(CSc1nc2ccc([N+](=O)[O-])cc2[nH]1)NC1CCCCCC1 do in these assays?
MPTP block: 95.2*; TAAR1 antag: 12.3; GPR7 antagonist: -3.3; TAAR1 agonist: 17.1; DAGLB inh: 0.0; Rh123 counter: 80.5*

What do the screens show for `O=S(=O)(NCC(Nc1ccccc1)c1ccccc1)c1ccc(Cl)cc1` (stereo unspecified)?
MPTP block: 51.5*; TAAR1 antag: 51.3*; GPR7 antagonist: -14.7; TAAR1 agonist: -1.1; DAGLB inh: -4.7; Rh123 counter: 74.1*

How did CN1C(=O)/C(=C/c2cc(N=Nc3ccccc3)ccc2O)SC1=S do in these assays?
MPTP block: 95.2*; TAAR1 antag: -8.0; GPR7 antagonist: -7.4; TAAR1 agonist: 4.8; DAGLB inh: 3.4; Rh123 counter: 61.3*

How did COC(=O)[C@]12C[C@H](CC(=O)NCC3CCCCC3)C(=O)N(Cc3ccccc3)C1=C[C@H](C(C)C)O[C@@H]2C1CC1 do in these assays?
TAAR1 antag: -47.3; TAAR1 agonist: -2.8

How did N#C/C(=C\c1ccc(N2CCOCC2)o1)c1ccccc1 do in these assays?
MPTP block: 2.5; TAAR1 antag: 23.5; GPR7 antagonist: 3.3; TAAR1 agonist: 20.6; DAGLB inh: -0.3

What do the screens show for `Nn1c(SCC(=O)Nc2nccs2)nnc1C1CC1`?
MPTP block: -0.9; TAAR1 antag: -6.9; GPR7 antagonist: 1.2; TAAR1 agonist: 1.1; DAGLB inh: -0.9

What do the screens show for `CCc1nc2ccc(C(=O)Nc3cccc(NS(C)(=O)=O)c3)cn2c1N(CC)Cc1cccc(Br)c1`?
MPTP block: 1.5; TAAR1 antag: 4.0; TAAR1 agonist: 1.0

Results for c1coc(-c2nnc(SCc3cn4ccccc4n3)o2)c1 ?
MPTP block: 0.3; TAAR1 antag: 14.5; GPR7 antagonist: 19.9; TAAR1 agonist: 2.4; DAGLB inh: 0.4

Results for Fc1cccc(NC(=S)NC2CCCCCCC2)c1 ?
MPTP block: 74.6*; TAAR1 antag: 15.3; GPR7 antagonist: 2.3; TAAR1 agonist: 5.8; DAGLB inh: -4.0; Rh123 counter: 97.8*

Results for CN(C)S(=O)(=O)c1cccc(C(=O)Nc2cc(Cl)ccc2O)c1 ?
MPTP block: 0.1; TAAR1 antag: -6.8; GPR7 antagonist: -12.8; TAAR1 agonist: 14.4; DAGLB inh: 0.1

What do the screens show for `O=C(NCc1ccc(Cl)cc1)c1n[nH]c([N+](=O)[O-])c1Cl`?
MPTP block: 76.0*; TAAR1 antag: 7.7; GPR7 antagonist: -12.3; TAAR1 agonist: 6.5; DAGLB inh: 5.7; Rh123 counter: 90.7*

Results for CC1CCN(c2ccc(S(=O)(=O)N3CCC(C)CC3)cc2N)CC1 ?
MPTP block: 68.7*; TAAR1 antag: -4.2; GPR7 antagonist: 20.0; TAAR1 agonist: -1.3; DAGLB inh: -5.9; Rh123 counter: 76.9*

How did FC(F)(F)c1cccc(NC(=S)NC2CCCC2)c1 do in these assays?
MPTP block: 99.8*; TAAR1 antag: 14.1; GPR7 antagonist: -5.2; TAAR1 agonist: 5.3; DAGLB inh: -2.9; Rh123 counter: 83.2*

What do the screens show for `Cc1noc(C)c1COc1ccc(CC(=O)NCCc2ccccn2)cc1`?
MPTP block: 1.1; TAAR1 antag: -4.2; GPR7 antagonist: 3.5; TAAR1 agonist: 0.6; DAGLB inh: -0.7

Results for COc1ccccc1Cn1c(C)c(C(=O)NCc2cccc(C)c2)sc1=O ?
MPTP block: -0.5; TAAR1 antag: -28.0; TAAR1 agonist: 2.5

What do the screens show for `Cc1ccc(-c2cc(-c3n[nH]c(=S)o3)c3ccccc3n2)cc1`?
MPTP block: 93.6*; TAAR1 antag: 0.5; GPR7 antagonist: -3.7; TAAR1 agonist: 1.2; DAGLB inh: 6.6; Rh123 counter: 63.5*

What do the screens show for `O=C(c1ccc(Cl)c(Cl)c1)N1CCC(=O)N([C@H](COCc2ccc(Cl)cc2)Cc2ccccc2)CC1`?
MPTP block: 0.0; TAAR1 antag: 2.5; TAAR1 agonist: 0.8

How did COc1ccccc1N1CCN(C(=O)COc2ccc(C)cc2Br)CC1 do in these assays?
MPTP block: -2.1; TAAR1 antag: -12.9; GPR7 antagonist: 0.3; TAAR1 agonist: 6.8; DAGLB inh: -8.3

How did CCOC(=O)c1sc(NC(=O)CSc2n[nH]c(-c3ccc(Cl)cc3Cl)n2)c(C#N)c1C do in these assays?
MPTP block: 83.3*; TAAR1 antag: -11.3; GPR7 antagonist: 1.5; TAAR1 agonist: 9.4; DAGLB inh: 2.1; Rh123 counter: 82.8*

Results for Cc1ccc(S(=O)(=O)/N=C2/NC(=O)/C(=C/c3ccc(Br)o3)S2)cc1 ?
MPTP block: 53.4*; TAAR1 antag: -15.3; GPR7 antagonist: -4.2; TAAR1 agonist: -1.0; DAGLB inh: 10.9; Rh123 counter: 68.0*
